From ChEMBL document CHEMBL1926550, “Synthesis and antibacterial activity of naphthyridone derivatives containing mono/difluoro-methyloxime pyrrolidine scaffolds” (2012)
In brackets after ≈: the same amount, converted by molar mass.

Columns and labels:
Format in all cases: functional
Enterococcus faecium [1] = assay: Antibacterial activity against Enterococcus faecium 09-4 after 18 hrs by two fold serial dilution method; conditions: 09-4, 18 h
Summary of the method: (§1)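 Agar two-fold serial dilution in melted Mueller-Hinton agar, final concentrations 128 down to 0.008 μg/mL. Plates inoculated with 10⁴ cfu and incubated at 35 °C for 18 h. MIC taken as the lowest concentration giving no visible growth on the plate.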

Streptococcus pneumoniae = assay: Antibacterial activity against Streptococcus pneumoniae 10-1 after 18 hrs by two fold serial dilution method; conditions: 10-1, 18 h; summary of the method: as §1
[2] = system: Staphylococcus epidermidis; assay: Ratio of ciprofloxacin ED50 to compound ED50 for methicillin-resistant Staphylococcus epidermidis 10-4 infected KM mouse systemic infection model
Enterococcus faecium [3] = assay: Antibacterial activity against Enterococcus faecium 09-1 after 18 hrs by two fold serial dilution method; conditions: 09-1, 18 h; summary of the method: as §1
Escherichia coli [4] = assay: Antibacterial activity against Escherichia coli 10-2 after 18 hrs by two fold serial dilution method; conditions: 10-2, 18 h; summary of the method: as §1
Klebsiella pneumoniae [5] = assay: Antibacterial activity against Klebsiella pneumoniae 10-3 infected KM mouse systemic infection model assessed as decrease in mouse mortality administered orally twice after 1 and 4 hrs post infection measured up to 7 days; conditions: 10-3, po
Summary of the method: (§2)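 Strains grown on MH agar at 35 °C for 18 h, suspended in gastric mucin. Male KM mice (19–21 g), groups of 10, infected intraperitoneally with 0.5 mL at 5–10× MLD. Four oral dose levels per drug at 1 and 4 h post infection. Mortality followed 7 days; ED50 with 95% confidence limits by Bliss method.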

Staphylococcus aureus [6] = assay: Antibacterial activity against methicillin-sensitive Staphylococcus aureus 10-1 after 18 hrs by two fold serial dilution method; conditions: 10-1, 18 h; summary of the method: as §1
Klebsiella pneumoniae [7] = assay: Antibacterial activity against Klebsiella pneumoniae 10-3 after 18 hrs by two fold serial dilution method; conditions: 10-3, 18 h; summary of the method: as §1
[8] = system: Staphylococcus epidermidis; assay: Antibacterial activity against methicillin-sensitive Staphylococcus epidermidis 10-1 after 18 hrs by two fold serial dilution method; conditions: 10-1, 18 h; summary of the method: as §1
Enterococcus faecalis [9] = assay: Antibacterial activity against Enterococcus faecalis 09-2 after 18 hrs by two fold serial dilution method; conditions: 09-2, 18 h; summary of the method: as §1
[10] = system: Staphylococcus epidermidis; assay: Ratio of gemifloxacin ED50 to compound ED50 for methicillin-resistant Staphylococcus epidermidis 10-4 infected KM mouse systemic infection model
Enterococcus faecium [11] = assay: Antibacterial activity against Enterococcus faecium 09-3 after 18 hrs by two fold serial dilution method; conditions: 09-3, 18 h; summary of the method: as §1
Staphylococcus aureus [12] = assay: Antibacterial activity against methicillin-resistant Staphylococcus aureus 10-1 after 18 hrs by two fold serial dilution method; conditions: 10-1, 18 h
Summary of the method: (§3)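 Agar two-fold serial dilution in melted Mueller-Hinton agar, 128 to 0.008 μg/mL. Plates inoculated with 10⁴ cfu, incubated 35 °C for 18 h. MIC taken as lowest concentration giving no visible growth on the plate.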

[13] = system: Staphylococcus epidermidis; assay: Antibacterial activity against methicillin-sensitive Staphylococcus epidermidis 10-2 after 18 hrs by two fold serial dilution method; conditions: 10-2, 18 h; summary of the method: as §1
Enterococcus faecium [14] = assay: Antibacterial activity against Enterococcus faecium 09-5 after 18 hrs by two fold serial dilution method; conditions: 09-5, 18 h; summary of the method: as §1
Staphylococcus aureus [15] = assay: Antibacterial activity against methicillin-sensitive Staphylococcus aureus 10-4 after 18 hrs by two fold serial dilution method; conditions: 10-4, 18 h; summary of the method: as §1
Staphylococcus aureus [16] = assay: Antibacterial activity against methicillin-resistant Staphylococcus aureus 10-3 after 18 hrs by two fold serial dilution method; conditions: 10-3, 18 h; summary of the method: as §3
Klebsiella pneumoniae [17] = assay: Antibacterial activity against Klebsiella pneumoniae 09-2 after 18 hrs by two fold serial dilution method; conditions: 09-2, 18 h; summary of the method: as §1
Pseudomonas aeruginosa [18] = assay: Antibacterial activity against Pseudomonas aeruginosa 10-3 after 18 hrs by two fold serial dilution method; conditions: 10-3, 18 h; summary of the method: as §1
Pseudomonas aeruginosa [19] = assay: Antibacterial activity against Pseudomonas aeruginosa 10-1 infected KM mouse systemic infection model assessed as decrease in mouse mortality administered orally twice after 1 and 4 hrs post infection measured up to 7 days; conditions: 10-1, po; summary of the method: as §2
Staphylococcus aureus [20] = assay: Antibacterial activity against methicillin-resistant Staphylococcus aureus 10-2 infected KM mouse systemic infection model assessed as decrease in mouse mortality administered orally twice after 1 and 4 hrs post infection measured up to 7 days; conditions: 10-2, po; summary of the method: as §2
Enterococcus faecium [21] = assay: Antibacterial activity against Enterococcus faecium 09-6 after 18 hrs by two fold serial dilution method; conditions: 09-6, 18 h; summary of the method: as §1
Pseudomonas aeruginosa [22] = assay: Antibacterial activity against Pseudomonas aeruginosa ATCC 27853 after 18 hrs by two fold serial dilution method; conditions: ATCC 27853, 18 h; summary of the method: as §1
Escherichia coli [23] = assay: Antibacterial activity against Escherichia coli ATCC 25922 after 18 hrs by two fold serial dilution method; conditions: ATCC 25922, 18 h; summary of the method: as §1
Staphylococcus aureus [24] = assay: Antibacterial activity against methicillin-sensitive Staphylococcus aureus 10-5 after 18 hrs by two fold serial dilution method; conditions: 10-5, 18 h; summary of the method: as §1
[25] = system: Staphylococcus epidermidis; assay: Antibacterial activity against methicillin-resistant Staphylococcus epidermidis 10-2 after 18 hrs by two fold serial dilution method; conditions: 10-2, 18 h; summary of the method: as §3
Escherichia coli [26] = assay: Antibacterial activity against Escherichia coli 09-2 after 18 hrs by two fold serial dilution method; conditions: 09-2, 18 h; summary of the method: as §1
[27] = system: Staphylococcus epidermidis; assay: Antibacterial activity against methicillin-resistant Staphylococcus epidermidis 10-4 infected KM mouse systemic infection model assessed as decrease in mouse mortality administered orally twice after 1 and 4 hrs post infection measured up to 7 days; conditions: 10-4, po; summary of the method: as §2
Enterococcus faecium [28] = assay: Antibacterial activity against Enterococcus faecium 09-2 after 18 hrs by two fold serial dilution method; conditions: 09-2, 18 h; summary of the method: as §1
Pseudomonas aeruginosa [29] = assay: Antibacterial activity against Pseudomonas aeruginosa 10-1 after 18 hrs by two fold serial dilution method; conditions: 10-1, 18 h; summary of the method: as §1
Staphylococcus aureus [30] = assay: Antibacterial activity against methicillin-resistant Staphylococcus aureus 10-2 after 18 hrs by two fold serial dilution method; conditions: 10-2, 18 h; summary of the method: as §3
Enterococcus faecalis [31] = assay: Antibacterial activity against Enterococcus faecalis 09-1 after 18 hrs by two fold serial dilution method; conditions: 09-1, 18 h; summary of the method: as §1
Staphylococcus aureus [32] = assay: Antibacterial activity against Staphylococcus aureus ATCC 25923 after 18 hrs by two fold serial dilution method; conditions: ATCC 25923, 18 h; summary of the method: as §1
Staphylococcus aureus [33] = assay: Antibacterial activity against methicillin-sensitive Staphylococcus aureus 10-6 after 18 hrs by two fold serial dilution method; conditions: 10-6, 18 h; summary of the method: as §1
Staphylococcus aureus [34] = assay: Antibacterial activity against methicillin-sensitive Staphylococcus aureus 10-2 after 18 hrs by two fold serial dilution method; conditions: 10-2, 18 h; summary of the method: as §1
Staphylococcus aureus [35] = assay: Antibacterial activity against methicillin-sensitive Staphylococcus aureus 10-3 after 18 hrs by two fold serial dilution method; conditions: 10-3, 18 h; summary of the method: as §1
Klebsiella pneumoniae [36] = assay: Antibacterial activity against Klebsiella pneumoniae 10-1 after 18 hrs by two fold serial dilution method; conditions: 10-1, 18 h; summary of the method: as §1
Escherichia coli [37] = assay: Antibacterial activity against Escherichia coli 09-1 after 18 hrs by two fold serial dilution method; conditions: 09-1, 18 h; summary of the method: as §1
Escherichia coli [38] = assay: Antibacterial activity against Escherichia coli 10-2 infected KM mouse systemic infection model assessed as decrease in mouse mortality administered orally twice after 1 and 4 hrs post infection measured up to 7 days; conditions: 10-2, po; summary of the method: as §2
Escherichia coli [39] = assay: Antibacterial activity against Escherichia coli 10-3 after 18 hrs by two fold serial dilution method; conditions: 10-3, 18 h; summary of the method: as §1
Staphylococcus aureus [40] = assay: Antibacterial activity against methicillin-resistant Staphylococcus aureus 10-4 after 18 hrs by two fold serial dilution method; conditions: 10-4, 18 h; summary of the method: as §3
Escherichia coli [41] = assay: Antibacterial activity against Escherichia coli 09-3 after 18 hrs by two fold serial dilution method; conditions: 09-3, 18 h; summary of the method: as §1
Escherichia coli [42] = assay: Antibacterial activity against Escherichia coli 10-1 after 18 hrs by two fold serial dilution method; conditions: 10-1, 18 h; summary of the method: as §1
[43] = system: Staphylococcus epidermidis; assay: Antibacterial activity against methicillin-resistant Staphylococcus epidermidis 10-4 after 18 hrs by two fold serial dilution method; conditions: 10-4, 18 h; summary of the method: as §3
Pseudomonas aeruginosa [44] = assay: Antibacterial activity against Pseudomonas aeruginosa 10-2 after 18 hrs by two fold serial dilution method; conditions: 10-2, 18 h; summary of the method: as §1
[45] = system: Staphylococcus epidermidis; assay: Antibacterial activity against methicillin-resistant Staphylococcus epidermidis 10-1 after 18 hrs by two fold serial dilution method; conditions: 10-1, 18 h; summary of the method: as §3

`NCC1CN(c2nc3c(cc2F)c(=O)c(C(=O)O)cn3C2CC2)C/C1=N\OCF` (racemic) showed an MIC (Enterococcus faecium [1]) of 0.06 µg/mL (≈ 0.147 µM), an MIC (Streptococcus pneumoniae) of 0.06 µg/mL (≈ 0.147 µM) and a Ratio ED50 [2] of 3.1. The MIC (Enterococcus faecium [3]) was 32 µg/mL (≈ 78.6 µM), the MIC (Escherichia coli [4]) was 0.5 µg/mL (≈ 1.23 µM) and the ED50 (Klebsiella pneumoniae [5]) was over 160 mg/kg. It also gave an MIC (Staphylococcus aureus [6]) of 0.06 µg/mL (≈ 0.147 µM), an MIC (Klebsiella pneumoniae [7]) of 0.5 µg/mL (≈ 1.23 µM) and an MIC [8] of 32 µg/mL (≈ 78.6 µM). The MIC (Enterococcus faecalis [9]) was 32 µg/mL (≈ 78.6 µM), the Ratio ED50 [10] was 3 and the MIC (Enterococcus faecium [11]) was 16 µg/mL (≈ 39.3 µM). For the same compound, the MIC (Staphylococcus aureus [12]) was 32 µg/mL (≈ 78.6 µM), the MIC [13] was 64 µg/mL (≈ 157 µM) and the MIC (Enterococcus faecium [14]) was 32 µg/mL (≈ 78.6 µM). It also gave an MIC (Staphylococcus aureus [15]) of 0.25 µg/mL (≈ 0.614 µM), an MIC (Staphylococcus aureus [16]) of 32 µg/mL (≈ 78.6 µM) and an MIC (Klebsiella pneumoniae [17]) of 32 µg/mL (≈ 78.6 µM). For the same compound, the MIC (Pseudomonas aeruginosa [18]) was 4 µg/mL (≈ 9.82 µM), the ED50 (Pseudomonas aeruginosa [19]) was 39.3 mg/kg and the ED50 (Staphylococcus aureus [20]) was 16.9 mg/kg. For the same compound, the MIC (Enterococcus faecium [21]) was 0.03 µg/mL (≈ 0.0736 µM), the MIC (Pseudomonas aeruginosa [22]) was 0.5 µg/mL (≈ 1.23 µM) and the MIC (Escherichia coli [23]) was 8 ng/mL (≈ 0.0196 µM). For the same compound, the MIC (Staphylococcus aureus [24]) was 0.125 µg/mL (≈ 0.307 µM), the MIC [25] was 1 µg/mL (≈ 2.45 µM) and the MIC (Escherichia coli [26]) was 32 µg/mL (≈ 78.6 µM). For the same compound, the ED50 [27] was 8 mg/kg, the MIC (Enterococcus faecium [28]) was 32 µg/mL (≈ 78.6 µM) and the MIC (Pseudomonas aeruginosa [29]) was 0.5 µg/mL (≈ 1.23 µM). The MIC (Staphylococcus aureus [30]) was 2 µg/mL (≈ 4.91 µM), the MIC (Enterococcus faecalis [31]) was 8 µg/mL (≈ 19.6 µM) and the MIC (Staphylococcus aureus [32]) was 0.015 µg/mL (≈ 0.0368 µM). The MIC (Staphylococcus aureus [33]) was 0.5 µg/mL (≈ 1.23 µM), the MIC (Staphylococcus aureus [34]) was 8 µg/mL (≈ 19.6 µM) and the MIC (Staphylococcus aureus [35]) was 0.03 µg/mL (≈ 0.0736 µM). The MIC (Klebsiella pneumoniae [36]) was 0.03 µg/mL (≈ 0.0736 µM), the MIC (Escherichia coli [37]) was 32 µg/mL (≈ 78.6 µM) and the ED50 (Escherichia coli [38]) was 8.79 mg/kg. The MIC (Escherichia coli [39]) was 16 µg/mL (≈ 39.3 µM), the MIC (Staphylococcus aureus [40]) was 64 µg/mL (≈ 157 µM) and the MIC (Escherichia coli [41]) was 32 µg/mL (≈ 78.6 µM). For the same compound, the MIC (Escherichia coli [42]) was 32 µg/mL (≈ 78.6 µM), the MIC [43] was 2 µg/mL (≈ 4.91 µM) and the MIC (Pseudomonas aeruginosa [44]) was 32 µg/mL (≈ 78.6 µM). The MIC [45] was 2 µg/mL (≈ 4.91 µM).
